What is called IC50 is the point on the concentration scale where inhibition reaches its midpoint.

What all share (type): functional
Assay [1] has as its system KB. Briefly: Cytotoxicity in human KB cells assessed as reduction in cell growth incubated for 72 hrs by neutral red staining based colorimetry. Put shortly: (§1)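 Cells grown in D-MEM with 10% fetal calf serum, 2 mM L-glutamine, penicillin G, streptomycin and gentamicin, seeded at 3 × 10^3 cells per mL. Compound stocks in DMSO/H2O (1/9). Exposure 72 h at 37 °C in air/CO2 (95:5). Living cells stained with neutral red, optical density read at 540 nm. Run in triplicate. IC50 taken as concentration inhibiting growth to 50% of untreated control.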

In assay [2] the test system is Lu1. Briefly: Cytotoxicity in human Lu1 cells assessed as reduction in cell growth incubated for 72 hrs by neutral red staining based colorimetry. As to conditions: Lu1, 72 h. The method, boiled down: as §1
Assay [3] has as its system MCF7. Briefly: Cytotoxicity in human MCF7 cells assessed as reduction in cell growth incubated for 72 hrs by neutral red staining based colorimetry. Particulars: MCF7, 72 h. The method, boiled down: as §1
Assay [4] has as its system HL-60. Put plainly: Cytotoxicity in human HL60 cells assessed as reduction in cell growth incubated for 72 hrs by neutral red staining based colorimetry. Particulars: HL-60, 72 h. Put shortly:
as §1

Assay [5] deals with HeLa. Put plainly: Cytotoxicity in human HeLa cells assessed as reduction in cell growth incubated for 72 hrs by neutral red staining based colorimetry. Put shortly:
as §1

In assay [6] the test system is HepG2. Briefly: Cytotoxicity in human HepG2 cells assessed as reduction in cell growth incubated for 72 hrs by neutral red staining based colorimetry. As to conditions: HepG2, 72 h. Put shortly:
as §1

On to `Cc1c2ccncc2c(C)c2c1[nH]c1ccccc12` [ELLIPTECINE], for which the IC50 was 1.2 µM in assay [1]; 1.6 µM in assay [2]; 2.4 µM in assay [3]; 2 µM in assay [4]; 1.6 µM in assay [5].
In the case of `CO[C@@H](C(=O)N[C@H]1CC[C@@H](O)CNC1=O)[C@H](O)[C@@H](O)[C@H](O)/C=C/C(C)(C)C`, the IC50 in assay [1] is 62.6 µM; in assay [2] it was 23.4 µM; in assay [6], > 150 µM; in assay [3], 23.4 µM; in assay [4] it was > 150 µM; in assay [5], > 150 µM.
As to `CO[C@@H](C(=O)N[C@H]1CCCCNC1=O)[C@@H]1OC(C)(C)O[C@H](/C=C/C(C)(C)C)[C@@H]1O`, the IC50 in assay [1], in assay [2], in assay [6], in assay [3], in assay [4] and in assay [5] was > 150 µM throughout.
For `CO[C@@H](C(=O)N[C@@H]1CC[C@H](O)CNC1=O)[C@H](O)[C@@H](O)[C@H](O)/C=C/C(C)(C)C`, the IC50 in assay [1] is 23.7 µM; in assay [2], 36.3 µM; in assay [6], 138 µM; in assay [3], 80.4 µM; in assay [4] it was > 150 µM; in assay [5], > 150 µM.
Turning to `CO[C@@H](C(=O)N[C@@H]1CCCCNC1=O)[C@H](O)[C@@H](O)[C@H](O)/C=C/C(C)(C)C`, the half-maximal inhibitory concentration (IC50) in assay [1] was found to be 1.1 µM; in assay [2], 0.5 µM; in assay [6], 1.1 µM; in assay [3], 0.2 µM; in assay [4], 5.3 µM; in assay [5] it was 2.1 µM.
Turning to `CO[C@@H](C(=O)N[C@@H]1CCCCNC1=O)[C@@H]1OC(C)(C)O[C@H](/C=C/C(C)(C)C)[C@@H]1O`, the IC50 in assay [1], in assay [2], in assay [6], in assay [3], in assay [4] and in assay [5] was > 150 µM each time.
Consider `CO[C@@H](C(=O)N[C@H]1CC[C@H](O)CNC1=O)[C@H](O)[C@@H](O)[C@H](O)/C=C/C(C)(C)C`, for which the 50% inhibitory concentration (IC50) is 19.8 µM in assay [1]; 10 µM in assay [2]; 103 µM in assay [6]; 144 µM in assay [3]; > 150 µM in assay [4]; > 150 µM in assay [5].
In the case of `CO[C@@H](C(=O)N[C@@H]1CC[C@@H](O)CNC1=O)[C@H](O)[C@@H](O)[C@H](O)/C=C/C(C)(C)C`, the IC50 in assay [1] was found to be 5.1 µM; in assay [2], 17.2 µM; in assay [6], 21.3 µM; in assay [3] it was 165 µM; in assay [4] it was 12.1 µM; in assay [5], 15.4 µM.
As for `CO[C@@H](C(=O)N[C@H]1CCCCNC1=O)[C@H](O)[C@@H](O)[C@H](O)/C=C/C(C)(C)C`, the half-maximal inhibitory concentration (IC50) in assay [1] is 21 µM; in assay [2] it was 4.3 µM; in assay [6], 21.1 µM; in assay [3], 1.3 µM; in assay [4], 83.3 µM; in assay [5] it was 60.7 µM.
